MT1-MMP txn act: MT1-MMP promoter reporter activation – cell-based, luciferase luminescence, primary screen; 0.16% of 86,000 active; HT1080 MT1-MMP promoter luciferase reporter, overnight; hits give high values; activation factor at 10 µM; AID 750, 2007;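 active = activation factor of at least 2 for MT1-MMP transcription at 10 µM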
HEK293 NFkB inh: inhibitors of PMA/ionomycin-induced NF-kB reporter, primary screen, antigen receptor NF-kB inhibitor project, cell-based, HEK-293 luciferase reporter, luminescence; HEK-293 NF-kB luciferase reporter; inhibition, % at 3 µM; 0.21% of 62,000 active; AID 465, 2006;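 active = inhibition above the mean of all tested compounds plus 3 SD, cut at about 40% in these data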;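 note: 0% = stimulated DMSO wells and 100% = 10 µM reference inhibitor 5653914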
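Timing: 1 h pretreatment, 16 h stimulation, 37 °C; system: HEK-293 cells with stable firefly luciferase reporter driven by four HIV NF-kB elements; doses: 3 µM once, 0.30% DMSO; measured by: luciferase luminescence; control set: DMSO and 10 µM reference inhibitor; repeats: single test; reagent: PMA plus ionomycin mix as NF-kB-activating stimulus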
RORA act: activators of orphan receptor RORA, primary screen, cell-based, luminescence; Nuclear receptor ROR-alpha (Homo sapiens), P35398; CHO-K1 Gal4-RORA LBD luciferase reporter; percent increase over mock-subtracted basal signal; activation, % at 10 µM; 1.5% of 65,000 active;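 active = activation above the mean of all tested compounds plus 3 SD, cut at about 49% in these data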;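 note: 0% = DMSO-treated RORA cells and 100% = added signal equal to DMSO minus mock-transfected cells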
Jurkat viability: cytotoxicity toward Jurkat T cells, primary screen, cytotoxicity control, cell-based, Jurkat E6.1, 60K MLSMR library; Jurkat E6.1 viability, ATP luminescence, 48 h; inhibition, % at 4 µM; AID 463, 2006; 1.2% of 56,000 active;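 active = inhibition above the mean inhibition of all tested compounds plus 3 SD, cut at about 28% in these data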
SF1 activator: activators of human SF-1, primary screen, cell-based, CHO-K1, Gal4-SF-1 LBD, luciferase luminescence; 1.9% of 65,000 active; activation, % at 10 µM; CHO-K1 Gal4-SF-1 LBD luciferase reporter; % increase over DMSO SF-1-specific signal;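 active = activation above the mean activation of all tested compounds plus 3 SD, cut at about 50% in these data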
Target sequence (Q13285 whole entry, looked up, the tested form may be a part): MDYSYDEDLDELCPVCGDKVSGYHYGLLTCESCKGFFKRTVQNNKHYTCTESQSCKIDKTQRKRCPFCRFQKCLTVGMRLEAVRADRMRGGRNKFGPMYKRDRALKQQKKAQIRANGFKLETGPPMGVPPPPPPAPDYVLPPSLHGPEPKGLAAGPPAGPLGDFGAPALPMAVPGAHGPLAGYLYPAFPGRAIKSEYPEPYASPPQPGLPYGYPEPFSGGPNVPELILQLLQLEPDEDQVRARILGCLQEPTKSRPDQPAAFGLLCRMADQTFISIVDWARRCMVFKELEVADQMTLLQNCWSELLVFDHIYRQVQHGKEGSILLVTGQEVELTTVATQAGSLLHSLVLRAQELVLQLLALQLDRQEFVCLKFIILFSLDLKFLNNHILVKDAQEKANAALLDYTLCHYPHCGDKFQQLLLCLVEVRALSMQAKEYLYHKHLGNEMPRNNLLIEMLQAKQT
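Assay system: CHO-K1 cells co-transfected with Gal4 DBD–human SF-1 LBD, 5xGal4 luciferase reporter; doses: 10 µM only; incubation: 20 h compound exposure at 37 °C after 1 h cell settling; signal: luciferase light emission; evaluation: percent activation versus DMSO; repeats: one test per compound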
* hit, by the source's call; · = not tested or not shown. Hits are enriched below; roughly 2.9% of the tested compounds scored in any of these assays.

SMILES	MT1-MMP txn act	HEK293 NFkB inh	RORA act	Jurkat viability	SF1 activator
O=c1sc(Nc2ccccc2)nc2ccsc12	·	-8	70*	·	56*
N#Cc1cc2c(nc1SCc1ccncc1)CCC2	1.6	8	7	15	29
CC1CCCCC1n1c(=S)[nH]c2ccccc2c1=O (centres undefined)	1.1	8	-6	·	-18
Cc1ccc(NC(=O)C2CCN(C(=O)NC3CCCCC3)CC2)cc1Cl	1	13	2	-4	1
c1ccc(-c2noc(-c3cccc4ccccc34)n2)cc1	2*	-13	61*	-1	65*
O=C(c1cn(-c2ccccc2)nc1-c1ccncc1)n1nnc2ccccc21	1.2	6	-13	-3	-1
O=c1c2c3c(sc2nc2n1CCCCC2)CCCCC3	1.5	-19	55*	1	42
COc1cc(C(=O)Nc2ccc3c(c2)OCO3)ccc1-n1cnnn1	1	11	-8	2	0
Cc1cccc(C)c1NC(=O)C1(NC(=O)C2CCCN2C(=O)OC(C)(C)C)CCCCC1 (centres undefined)	1.1	19	-14	5	-12
Fc1ccc(Br)cc1C1C=C(c2cccnc2)Nc2ncnn21 (centres undefined)	1	4	8	39*	32
O=S(=O)(Nc1ccc(Cl)c(C(F)(F)F)c1)c1cnc[nH]1	1.1	11	-5	-1	10
COC(=O)CSc1nc2cc(C)ccc2cc1C#N	2*	-41	17	-5	100*
CC(C)(C)n1ncc2c(=O)n(CC(=O)NCc3ccccc3Cl)cnc21	0.8	-71	8	4	74*
CC1(C)CC(=O)c2cnc(N3CCN(c4ccccc4)CC3)nc2C1	1.2	3	4	-10	1
Cc1ccc(S(=O)(=O)/N=C2/C=C(C3C(=O)CC(C)(C)CC3=O)C(=O)c3ccccc32)cc1	2.1*	·	·	·	·
O=C(Nc1ccc(NC(=O)C2CC2)nc1)c1cccs1	1.4	-1	18	3	52*
COC(=O)Cn1c(C(=O)N(C)C)cc2c1C[C@H]1CN(C(=O)c3ccccc3)[C@@](Cc3ccc(OC)cc3)(C(=O)OC)[C@@H]21	1.2	·	·	·	·
CC(C)c1nnc(NC(=O)c2cccs2)s1	1.3	-41	76*	-12	104*
CCOC(=O)CC(=O)CSc1nc2ccc(C)cc2cc1C#N	1.5	-17	20	12	72*
Clc1ccc(-n2ncc3c(NCc4ccccn4)ncnc32)cc1	1.2	·	7	·	74*
Cc1ccc(OCc2ccc(C(=O)N3CCOCC3)cc2)cc1C	1.4	-13	52*	9	46
CCc1nn(C(C)C(=O)Nc2cccc(C)c2C)c(=O)c2cc3occc3n12 (centres undefined)	1.1	13	0	8	-11
CCCCSc1nnc(-c2c[nH]c3ccccc23)n1C	1.3	-10	32	30	57*
CCc1ccc(NS(=O)(=O)c2cc(OC)ccc2OC)cc1	0.9	7	36	29*	16
Nc1nonc1-c1nc2ccccc2n1CC(=O)NC1CCCC1	1	20	-17	2	-5
SMILES	MT1-MMP txn act	HEK293 NFkB inh	RORA act	Jurkat viability	SF1 activator
Cc1c(C(=O)OCc2ccccc2)[nH]c2c1C(=O)CC(c1ccco1)C2 (centres undefined)	0.4	38	-6	98*	-30
O=C(Nc1ccc(CN2CCCCC2)cc1)c1ccc2c(c1)OCO2	1.5	8	5	-4	6
Cc1ccc(Br)cc1S(=O)(=O)N1CCN(c2ccccc2)CC1	1.1	11	22	6	10
O=C(NCC#CC(CCc1ccccc1)OCc1ccccc1)c1ccccc1 (centres undefined)	1.1	·	·	·	·
CCOc1ccccc1C(=O)N(Cc1ccccc1)Cc1cc2cc3c(cc2[nH]c1=O)OCCO3	1.2	·	·	·	·
O=c1c2c(nc3cc(-c4ccccc4)[nH]n13)CCC2	1.1	-39	39	4	60*
CCn1c(=O)c(C(=O)Nn2c(C)nc3ccccc3c2=O)c(O)c2ccccc21	0.9	12	-17	2	-11
CCOC(=O)N1CCN(C(=O)CSc2nnc(-c3ccc(C)c(C)c3)o2)CC1	1	-5	20	5	5
Oc1ccccc1-c1cc(-c2ccc3c(c2)OCCO3)n[nH]1	0.2	-47	55*	·	36
C=CCNc1oc(-c2ccc(OC)cc2)nc1C#N	1.3	-17	10	0	57*
CCOC(=O)c1cccc(NS(=O)(=O)c2ccc(NC(C)=O)cc2)c1	1.2	·	·	·	·
CCOC(=O)c1[nH]c(COC(=O)CCCOc2ccccc2)c(C(=O)OCC)c1C	1.1	22	-4	-3	-15
Cn1c(CNc2ccc(Cl)cc2)nc2ccccc21	1.6	-37	37	3	59*
CCOC(=O)C1=C(N)n2c(s/c(=C\c3cccs3)c2=O)=C(C(=O)OCC)C1c1cccs1 (centres undefined)	0.5	7	29	86*	25
CCOC(=O)c1ccccc1NC(=O)CSc1nnc(COc2ccccc2)n1CC	1.1	16	5	6	-12
Cc1cc(NC(=O)c2oc3ccccc3c2C)ccc1-n1cnnn1	1.6	-6	86*	7	9
c1ccc(-c2noc(-c3cccnc3)n2)nc1	1	-11	20	14	-3
CCOc1ccccc1NC(=O)CN(c1ccc(OC)cc1)S(=O)(=O)c1c(C)noc1C	0.5	36	-16	93*	-11
CC1CCc2c(sc(NC(=O)c3noc4c3CCCC4)c2C(N)=O)C1 (centres undefined)	1.8	-58	101*	-4	50*
O=C(CSc1nncs1)NCc1ccc2c(c1)OCO2	1.3	18	-5	0	11
CCCCCCN1C2=NCCN2c2ccccc21	1.1	·	·	·	·
CC1CC(C)CN(c2ncnc3c2cnn3Cc2ccc(Cl)cc2)C1 (centres undefined)	1.1	16	17	1	-10
CCOc1ncccc1C(=O)NCC1COc2ccccc2O1 (centres undefined)	1.1	14	-8	1	-7
O=C(Nc1ccon1)c1ccc(Cl)s1	1.1	9	1	2	8
CC(=O)Nc1ccc(-c2nnc(SCC(=O)NCc3ccco3)n2C)cc1	1.1	·	·	·	·
O=C(Nc1cccc2ccccc12)c1cnccn1	1.6	-10	15	-2	63*
CN(C)C(=O)[C@H]1C[C@@H]1[C@H](NC(=O)CNC(=O)[C@@H]1CCCN1C(=O)[C@H]1C[C@@H]1[C@H](NC(=O)OCc1ccccc1)c1ccccc1)c1ccccc1	1.2	·	·	·	·
